Data set [1] deals with T1, Hepatocyte growth factor receptor (Homo sapiens, UniProt P08581). The experiment in a line: Inhibition of HGF-stimulated c-Met autophosphorylation in serum starved human PC3 cells pre-incubated for 1 hr followed by human recombinant HGF stimulation for 10 mins by quantitative electrochemiluminescence immunoassay. It is filed as cell-based, PC-3. In short, it runs like this:
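Serum-starved PC-3 cells (plated in high-glucose DMEM/10% FBS, then 16 h in low-glucose DMEM with 0.1% BSA) were treated with a 10-point inhibitor dilution for 1 h at 37 °C. Cells were then stimulated with 200 ng/mL recombinant human HGF for 10 min and lysed. Phospho-c-Met was captured with biotinylated anti-c-Met and 4G10 by electrochemiluminescence. IC50, n ≥ 2.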

Data set [2] deals with Liver microsome. The experiment in a line: Unbound clearance rat liver microsomes at 1 uM in presence of NADPH by LC-MS/MS method. It counts as ADME. The procedure, abridged:
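Aliquots were taken at 0, 10, 20, 30 and 40 min, quenched with an equal volume of acetonitrile, centrifuged and analysed by LC/MS/MS.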
In general terms: Liver microsomes are vesicles of endoplasmic reticulum, rich in cytochrome P450 enzymes.

A short description of data set [3]: Drug metabolism in mouse liver microsomes assessed as formation of (S)-6-(1-(8-fluoro-6-(3-methylisoxazol-5-yl)-[1,2,4]triazolo[4,3-a]pyridin-3-yl)ethyl)quinolin-3-ol in presence of NADPH by LC-MS/MS method. It is filed as ADME. The procedure, abridged: (§1)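 Compound incubated with NADPH in mouse, rat, dog, monkey or human liver microsomes. Metabolites were identified by accurate mass spectrometry and MS/MS, and selected ion chromatograms were used to build metabolite profiles.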

The nature of data set [4]: Clearance in Sprague-Dawley rat at 0.25 mg/kg, iv. The conditions noted are these: Sprague-Dawley, in vivo. It is filed as ADME, organism-based. Also on record: dose 0.25 mg/kg, route intravenous.
Data set [5] has as its system Liver microsome. The experiment in a line: Drug metabolism in dog liver microsomes assessed as formation of (S)-2-(8-fluoro-6-(3-methylisoxazol-5-yl)-[1,2,4]triazolo[4,3-a]pyridin-3-yl)-2-(3-methoxyquinolin-6-yl)ethanol in presence of NADPH by LC-MS/MS method. It is filed as ADME, Canis lupus familiaris. In short, it runs like this: as §1
A short description of data set [6]: Half life in Sprague-Dawley rat at 0.25 mg/kg, iv. The note with it: in vivo. It is filed as ADME, organism-based. Set-up: dose 0.25 mg/kg, route intravenous.
Data set [7] concerns Liver microsome. Briefly: Drug metabolism in dog liver microsomes assessed as formation of (S)-(5-(8-fluoro-3-(1-(3-methoxyquinolin-6-yl)ethyl)-[1,2,4]triazolo[4,3-a]pyridin-6-yl)isoxazol-3-yl)methanol in presence of NADPH by LC-MS/MS method. It is filed as ADME, Canis lupus familiaris. The procedure, abridged: as §1
Data set [8] is described as follows: Drug metabolism in mouse liver microsomes assessed as metabolite M3 formation in presence of NADPH by LC-MS/MS method. It counts as ADME. The procedure, abridged: as §1
For data set [9], the target named is T1, Hepatocyte growth factor receptor. The experiment in a line: Inhibition of recombinant c-Met kinase domain (unknown origin) incubated for 30 mins using gastrin peptide substrate by HTRF assay. A general note: Time-resolved FRET reads energy transfer from a long-lived donor to a nearby acceptor.
Data set [10] concerns Liver microsome. The experiment in a line: Drug metabolism in dog liver microsomes assessed as formation of (S)-6-(1-(8-fluoro-6-(3-methylisoxazol-5-yl)-[1,2,4]triazolo[4,3-a]pyridin-3-yl)ethyl)quinolin-3-ol in presence of NADPH by LC-MS/MS method. It is filed as ADME, Canis lupus familiaris. The procedure, abridged:
as §1

Data set [11] is described as follows: Oral bioavailability in Sprague-Dawley rat at 2 mg/kg. The conditions noted are these: in vivo. It counts as ADME, organism-based. In short, it runs like this:
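Male Sprague-Dawley rats given 2.0 mg/kg orally in 2% (w/v) hydroxypropylmethylcellulose, 1% (w/v) Tween 80 in water, pH 2.2 (adjusted with HCl or MSA). Some inhibitors instead used 10% (v/v) dimethylacetamide in the same vehicle.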

Data set [12] is described as follows: Drug metabolism in monkey liver microsomes assessed as formation of (S)-2-(8-fluoro-6-(3-methylisoxazol-5-yl)-[1,2,4]triazolo[4,3-a]pyridin-3-yl)-2-(3-methoxyquinolin-6-yl)ethanol in presence of NADPH by LC-MS/MS method. It counts as ADME, Macaca mulatta. The note with it: rhesus monkey. In short, it runs like this: as §1
A short description of data set [13]: Volume of distribution at steady state in Sprague-Dawley rat at 0.25 mg/kg, iv. Set-up: dose 0.25 mg/kg, route intravenous. The conditions noted are these: in vivo, read-out: Vdss. It counts as ADME, organism-based. The procedure, abridged:
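Male Sprague-Dawley rats were given a single IV dose of 0.25 mg/kg. The vehicle was DMSO, or for some compounds 20% (w/v) hydroxypropyl β-cyclodextrin in water adjusted to pH 3.5 with MSA. NC marks cases where the terminal disposition rate constant could not be characterized for lack of slope.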

For data set [14], the system named is Liver microsome. The experiment in a line: Drug metabolism in rat liver microsomes assessed as formation of (S)-2-(8-fluoro-6-(3-methylisoxazol-5-yl)-[1,2,4]triazolo[4,3-a]pyridin-3-yl)-2-(3-methoxyquinolin-6-yl)ethanol in presence of NADPH by LC-MS/MS method. It is filed as ADME. In short, it runs like this:
as §1

The nature of data set [15]: Drug metabolism in mouse liver microsomes assessed as formation of (S)-2-(8-fluoro-6-(3-methylisoxazol-5-yl)-[1,2,4]triazolo[4,3-a]pyridin-3-yl)-2-(3-methoxyquinolin-6-yl)ethanol formation in presence of NADPH by LC-MS/MS method. It is filed as ADME. The procedure, abridged: as §1
Data set [16] deals with Liver microsome. Briefly: Drug metabolism in dog liver microsomes assessed as metabolite M3 in presence of NADPH by LC-MS/MS method. It counts as ADME, Canis lupus familiaris. The procedure, abridged:
as §1

Data set [17] relates to Liver microsome. The experiment in a line: Drug metabolism in rat liver microsomes assessed as formation of (S)-(5-(8-fluoro-3-(1-(3-methoxyquinolin-6-yl)ethyl)-[1,2,4]triazolo[4,3-a]pyridin-6-yl)isoxazol-3-yl)methanol in presence of NADPH by LC-MS/MS method. It counts as ADME. In short, it runs like this: as §1
In data set [18] the test system is Liver microsome. The experiment in a line: Drug metabolism in rat liver microsomes assessed as formation of (S)-6-(1-(8-fluoro-6-(3-methylisoxazol-5-yl)-[1,2,4]triazolo[4,3-a]pyridin-3-yl)ethyl)quinolin-3-ol in presence of NADPH by LC-MS/MS method. It counts as ADME. The procedure, abridged:
as §1

In data set [19] the test system is Liver microsome. Briefly: Drug metabolism in rat liver microsomes assessed as metabolite M3 formation in presence of NADPH by LC-MS/MS method. It counts as ADME. In short, it runs like this: as §1
The subject of data set [20] is Liver microsome. The experiment in a line: Drug metabolism in human liver microsomes assessed as formation of (S)-2-(8-fluoro-6-(3-methylisoxazol-5-yl)-[1,2,4]triazolo[4,3-a]pyridin-3-yl)-2-(3-methoxyquinolin-6-yl)ethanol in presence of NADPH by LC-MS/MS method. It counts as ADME. In short, it runs like this: as §1
The nature of data set [21]: Drug metabolism in mouse liver microsomes assessed as formation of (S)-(5-(8-fluoro-3-(1-(3-methoxyquinolin-6-yl)ethyl)-[1,2,4]triazolo[4,3-a]pyridin-6-yl)isoxazol-3-yl)methanol in presence of NADPH by LC-MS/MS method. It is filed as ADME. The procedure, abridged: as §1
Data set [22] in a line: AUC (0 to infinity) in Sprague-Dawley rat at 0.25 mg/kg, iv. The note with it: Sprague-Dawley, plasma. It is filed as ADME, organism-based, Plasma. Also on record: dose 0.25 mg/kg, route intravenous, time infinity.

As a reminder, the IC50 is the concentration needed to halve the response being measured. What is called clearance is the volume of plasma or blood freed of the substance per unit of time. One may read the half-life as the time needed for the level to fall by half in the phase considered. For orientation: bioavailability means dose-corrected exposure relative to a reference, in per cent. Usually AUC(0-inf) stands for the area under the concentration-time curve extrapolated to infinity.

T1 sequence (P08581 whole entry): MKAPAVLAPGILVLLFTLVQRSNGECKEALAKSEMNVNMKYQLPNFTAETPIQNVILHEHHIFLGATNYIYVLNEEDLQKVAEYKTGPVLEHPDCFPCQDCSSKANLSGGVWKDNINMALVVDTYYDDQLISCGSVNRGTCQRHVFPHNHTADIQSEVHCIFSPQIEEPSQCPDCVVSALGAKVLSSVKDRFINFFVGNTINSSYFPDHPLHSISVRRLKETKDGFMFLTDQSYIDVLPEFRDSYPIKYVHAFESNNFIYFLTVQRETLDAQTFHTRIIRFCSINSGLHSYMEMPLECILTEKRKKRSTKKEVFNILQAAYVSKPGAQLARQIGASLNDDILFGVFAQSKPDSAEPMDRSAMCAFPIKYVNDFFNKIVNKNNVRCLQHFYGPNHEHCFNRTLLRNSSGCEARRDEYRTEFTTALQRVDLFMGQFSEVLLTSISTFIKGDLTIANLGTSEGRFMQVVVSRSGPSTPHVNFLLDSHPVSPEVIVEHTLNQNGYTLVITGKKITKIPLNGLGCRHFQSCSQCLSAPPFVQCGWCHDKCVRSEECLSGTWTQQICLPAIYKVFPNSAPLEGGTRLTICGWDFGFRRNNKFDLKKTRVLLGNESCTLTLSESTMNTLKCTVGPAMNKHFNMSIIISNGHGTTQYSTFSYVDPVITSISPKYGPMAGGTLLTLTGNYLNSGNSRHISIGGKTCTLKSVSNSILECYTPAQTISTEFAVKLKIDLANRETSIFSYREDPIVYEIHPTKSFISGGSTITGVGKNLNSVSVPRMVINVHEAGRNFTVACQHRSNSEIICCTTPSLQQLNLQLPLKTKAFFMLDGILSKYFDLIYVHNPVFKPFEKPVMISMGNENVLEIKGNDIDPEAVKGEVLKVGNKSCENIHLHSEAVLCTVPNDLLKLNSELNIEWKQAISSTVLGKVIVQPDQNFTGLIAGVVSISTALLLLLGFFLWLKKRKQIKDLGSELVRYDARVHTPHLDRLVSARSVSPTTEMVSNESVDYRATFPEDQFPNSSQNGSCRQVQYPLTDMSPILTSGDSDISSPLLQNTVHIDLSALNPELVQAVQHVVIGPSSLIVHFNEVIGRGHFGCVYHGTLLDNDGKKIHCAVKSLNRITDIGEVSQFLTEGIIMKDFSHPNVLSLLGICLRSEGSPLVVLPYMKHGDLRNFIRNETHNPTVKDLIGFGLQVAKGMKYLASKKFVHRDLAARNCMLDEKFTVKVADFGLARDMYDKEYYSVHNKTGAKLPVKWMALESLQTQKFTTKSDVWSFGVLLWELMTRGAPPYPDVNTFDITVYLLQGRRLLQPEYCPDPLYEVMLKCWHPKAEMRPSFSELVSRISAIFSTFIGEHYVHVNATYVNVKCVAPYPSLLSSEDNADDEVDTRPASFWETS

As for `COc1cnc2ccc([C@H](C)c3nnc4c(F)cc(-c5cc(C)no5)cn34)cc2c1`, the IC50 in [1] came out at 6 nM; in [9], 2 nM. The CL free in data set [2] stood at 233 mL/min/kg. The Drug metabolism result in [3] was “metabolite_detected”; in data set [5], “metabolite_notdetected”; in [7] it was “metabolite_detected”; in data set [8], “metabolite_detected”; in data set [10], “metabolite_detected”; in data set [12], “metabolite_detected”. Further, the Drug metabolism result in data set [14] is on record as “metabolite_notdetected”; in [15], “metabolite_notdetected”; in data set [16] it was “metabolite_detected”; in data set [17] it was “metabolite_detected”; in data set [18] it was “metabolite_detected”; in data set [19], “metabolite_detected”. Moreover, the Drug metabolism result in [20] and in data set [21] was “metabolite_detected” in each case. In data set [4], this molecule gave a clearance of 1.5 mL/min/kg. The molecule also had a half-life in data set [6] of 2.5 h. This molecule yielded a bioavailability in data set [11] of 42%. The Vd in [13] is 0.18 L/kg. This molecule came in with an AUC(0-inf) in data set [22] of 9 µM·h.

The values above are taken from ChEMBL document CHEMBL3414463, “Discovery of potent and selective 8-fluorotriazolopyridine c-Met inhibitors” (J Med Chem, 2015).
